Active and inactive are the calls of the source. The calls are words filed in the database; no cut-off is given here. Bounds are passed on as bounds.

Data on 4 compounds can be found in ChEMBL document CHEMBL3627638, “Mixed up minor groove binders: Convincing A·T specific compounds to recognize a G·C base pair” (Bioorg Med Chem Lett, 2015).

Assay [1] concerns Nucleic Acid. Kind of assay: Binding affinity to hairpin oligomer duplex A4GT4 DNA (unknown origin) at 4:1 drug/DNA ratio by ESI mass spectrometry. In kind it is nucleic-acid assay. The note with it: Homo sapiens. A digest of the protocol: (§1)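 Competition ESI-MS run on a mixture of DNA sequences with a pure GC sequence as non-binding internal standard. Ligand was titrated at 1:1, 2:1 and 4:1 mole ratios to each single sequence (e.g. 10 μM ligand to 5 μM DNA). Relative peak intensities of free DNA and ligand-DNA complexes were compared.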

In assay [2] the test system is DNA. Put plainly: Binding affinity to AATTGCAATT-AATTGCAATT DNA fragment (unknown origin) by DNaseI footprinting analysis. In kind it is nucleic-acid assay. The note with it: Homo sapiens.
The test system of assay [3] is Nucleic Acid. Put plainly: Binding affinity to hairpin oligomer duplex A4GCT4 DNA (unknown origin) by ESI mass spectrometry. In kind it is nucleic-acid assay. The note with it: Homo sapiens.
Assay [4] relates to Nucleic Acid. Put plainly: Binding affinity to hairpin oligomer duplex A4T4 DNA (unknown origin) at 4:1 drug/DNA ratio by ESI mass spectrometry. The note with it: Homo sapiens. In kind it is nucleic-acid assay. Put shortly:
as §1

In assay [5] the test system is DNA. Kind of assay: Binding affinity to A4CT4-A4GT4 DNA fragment (unknown origin) by DNaseI footprinting analysis. The note with it: Homo sapiens. In kind it is nucleic-acid assay.
For assay [6], the system named is Nucleic Acid. Put plainly: Binding affinity to hairpin oligomer duplex A4T4 DNA (unknown origin) assessed as change in melting temperature at 2:1 drug/DNA ratio by spectrophotometry. In kind it is nucleic-acid assay.
Assay [7] deals with DNA. Kind of assay: Binding affinity to AATTCAATT-AATTGAATT DNA fragment (unknown origin) by DNaseI footprinting analysis. In kind it is nucleic-acid assay. The note with it: Homo sapiens.
The test system of assay [8] is Nucleic Acid. Kind of assay: Binding affinity to hairpin oligomer duplex A4GCT4 DNA (unknown origin) assessed as change in melting temperature at 2:1 drug/DNA ratio by spectrophotometry. In kind it is nucleic-acid assay.
Assay [9] has as its system Nucleic Acid. Put plainly: Binding affinity to hairpin oligomer duplex A4GT4 DNA (unknown origin) assessed as change in melting temperature at 2:1 drug/DNA ratio by spectrophotometry. In kind it is nucleic-acid assay.
Assay [10] relates to Nucleic Acid. Put plainly: Binding affinity to biotinylated-hairpin oligomer duplex A4GCT4 DNA (unknown origin) by surface plasmon resonance method. In kind it is nucleic-acid assay. The note with it: Homo sapiens. Background: Surface plasmon resonance follows binding to a sensor surface in real time, without labels.
For assay [11], the target named is Nucleic Acid. Put plainly: Binding affinity to biotinylated-hairpin oligomer duplex A4GT4 DNA (unknown origin) by surface plasmon resonance method in presence of 0.1 M Na+ ion. In kind it is nucleic-acid assay, Homo sapiens. Put shortly:
(§2)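 SPR sensorgrams recorded for ligand injected over immobilized hairpin DNA at a concentration series: 2, 3, 5, 7, 10 and 15 nM for A4GT4, higher concentrations for A4IT4 and A4T4.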

The subject of assay [12] is Nucleic Acid. Put plainly: Binding affinity to biotinylated-hairpin oligomer duplex A4T4 DNA (unknown origin) by surface plasmon resonance method. In kind it is nucleic-acid assay. The note with it: Homo sapiens. Put shortly:
as §2

For assay [13], the system named is Nucleic Acid. Kind of assay: Binding affinity to hairpin oligomer duplex A4GT4 DNA (unknown origin) by circular dichroism method. The note with it: Homo sapiens. In kind it is nucleic-acid assay. A digest of the protocol:
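Ligand titrated incrementally into the DNA, with CD spectra followed in the DNA region (230 to 290 nm).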
(CD spectra are sensitive to the conformation of chiral molecules.)

For assay [14], the target named is Nucleic Acid. Put plainly: Binding affinity to biotinylated-hairpin oligomer duplex A4IT4 DNA (unknown origin) by surface plasmon resonance method. In kind it is nucleic-acid assay, Homo sapiens. A digest of the protocol:
as §2

With `N=C(N)c1ccc2nc(-c3ccc(OCc4cccc(COc5ccc(-c6nc7ccc(C(=N)N)cc7[nH]6)cc5)c4)cc3)[nH]c2c1`, the result in assay [1], in assay [2], in assay [4], in assay [5] and in assay [7] was Active. Also, in assay [3], the result was inactive. For the same compound, the ΔTm (commonly the shift of the melting midpoint relative to a reference) in [6] was 21 °C; in [8] it was less than 1 °C; in [9], 17 °C.
For `CN1CCN(c2ccc3nc(-c4ccc(OCc5cccc(COc6ccc(-c7nc8ccc(N9CCN(C)CC9)cc8[nH]7)cc6)n5)cc4)[nH]c3c2)CC1`, the figures for the ΔTm in [6], in assay [8] and in assay [9] were 14 °C, 6 °C and 19 °C, respectively.
As to `N=C(N)c1ccc2nc(-c3ccc(OCc4cccc(COc5ccc(-c6nc7ccc(C(=N)N)cc7[nH]6)cc5)n4)cc3)[nH]c2c1`, the result in [1], in assay [12], in assay [5], in [13] and in assay [7] was Active. The result in [10], in assay [2] and in assay [3] was inactive. In addition, the Kd (usually the constant that tells how readily two partners part at equilibrium) in assay [11] worked out at 0.015 nM; in assay [14] it was 1.2 nM. Besides, the ΔTm in assay [6] was determined as 15 °C; in assay [8] it was 8 °C; in assay [9] it was 22 °C.
On to `N=C(N)c1ccc2nc(-c3ccc(-c4cccc(-c5ccc(-c6nc7ccc(C(=N)N)cc7[nH]6)cc5)n4)cc3)[nH]c2c1`, for which the outcome in assay [1] and in [4] was Active. In assay [3], the outcome was inactive. Further, the ΔTm was 24 °C in [6], 5 °C in [8] and 19 °C in assay [9].
